The RNAGym collection of RNA variant scans (doi:10.1126/science.aae0568)
Fewer inactive variants are shown than the library holds.

B1: tRNA (parent)
chain: GUUCCGUUGGCGUAAUGGUAACGCGUCUCCCUCCUAAGGAGAAGACUGCGGGUUCGAGUCCCGUACGGAACG

Variants of: B1
Assay: yeast fitness relative to wild type (ratio to wild type); higher = fitter; tRNA-Arg(CCU), competitive growth, 37 C, YPD
Summary of the method: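 Genotype frequency changes were the basis for Darwinian fitness relative to wild type. The frequencies came from 100-nucleotide paired-end sequencing of gene amplicons from the start population and each end population of pooled yeast strains with tRNA-Arg(CCU) gene variants at the native locus. Competition ran in YPD at 37°C for 24 hours in six replicates, genotypes needed ≥ 100 starting reads, and estimates < 0.5 were set to 0.5.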

Variant | yeast fitness
GUUCCGUUGCCGUAAUGGUAACGCGUCUACCUCCUAGGGAGAAGACUGCGGGUUCGAGUCCCGCACGGAACG | ≤ 0.5
GUUCCGUUGCUGUAAUGGUAACGCGUCUGCCUCCUAAGGAGUAGACUGCGGGUUCGAGUCCCGUACGGAACG | ≤ 0.5
GUUCCGUUGCCGUAAUGGUAACGCGUUUCCCUCCUCAGGAGAAGACUGCGGGUUCGAGUCUCGUACGGAACG | 0.586
GUUCCGUUGCCGUAAUGGUAAAGGGUCUCCCUCCUAAGGAGAAGACUGCGGGUUCGAGUCCCGUUCGGAACG | ≤ 0.5
GUUCCGUUGCCGUAAUGGUAAUGCGUCUCGCUCCUAAGGCGAAGACUGCAGGUUCGAGUGCCGUACGGAACG | ≤ 0.5
GUUCCGUUGCCGUAAUGGUAAGGCGUCUCUCUCCUAAGGAGAAGACUGCGGGUUUGAGUCCCGUACGGAACG | ≤ 0.5
GUUCCGUUGCCGUAAUGGUAACGCGUGUCCCUCCUAAGGAGAAGACUGCGGGUUCGAGUCGCGUACGGAACG | ≤ 0.5
GUUCCGUUGCCGUAAUGGUAACGCGUCUACCUCCUAAGGAGAAGACUGCGGGUUCGAGUCCCGUACGCAACG | ≤ 0.5
GUUCCGUUGCUGUAAUGGUAACGCGUCUCCCUCCUAAGGAGAAGACUGAGGGUUCGAGUCCCGUCCGGAACG | ≤ 0.5
GUUCCGUUGCCGUAAUGGUAACGCGUCUACCUCCUAAGGUGAAGACUGCGGGUUGGAGUCCCGUACCGAACG | ≤ 0.5
GUUCCGUUGCCGUAAUGGUAACGCGUCUUCCUCCUAAGGAGAGGACUGCGGGGUCGAGUCCCAUACGGAACG | 0.527
GUUCCGUUGCCGUAAUGGUAACGCGUGUCCCUCCUAAGGAGCAGACUGAGGGUUCGAGUCCCGUACAGAACG | ≤ 0.5
GUUCCGUUGCGGUAAUGGUAACGGGUCUCCCUCCUAAGGAGAAGACUCCGGGUUCGAGUCCCGUACGGAACG | ≤ 0.5
GUUCCGUUGCCGUAAUGGUAAAGCGUCUCCCUCCCAAGGAGAAGACUGCGGGUUCGAGUGUCAUACGGAACG | ≤ 0.5
GUUCCGUUGCCGUAAUGGUAACGCGUUUCCCUCCUAAAGAGAAGAGUGCGGGUUCGAGUCCCGUACGGAACG | 0.57
GUUCCGUUGCCGUAAUGGUAACGCGUCUGCCUCCUAAGGAGAAGACUGCGGGUUCGAGUCCCGUACGGACCG | ≤ 0.5
GUUCCGUUGCCGUAAUGGUAACGCGUCUUCUUCCUAAGGAGAAGACUGCGGGUGCGAGUCCCGUUCAGAACG | ≤ 0.5
GUUCCGUUGCUGUAAUGGUAACGCGUCUCGCUCCUAAGGAGAAGACUACGGGUACGAGUCCCGUACGUAACG | ≤ 0.5
GUUCCGUUGCCGUAAUGGUAAAGGGUCUCCCUCCUAAGGAGAAGACUGCGGGUUCGAGUCCCGUACGGACCG | 0.531

Variant | yeast fitness
GUUCCGUUGCUGUAAUGGUAACGCGUCUGCCUCCUAAGGAGAAGACUGCGGGUUUGAGUCCCGUACGGAACG | 0.556
GUUCCGUUGCCGUAAUGGUAACGCGUCUGCCUCCUAAGAAGAAGACUGCGGGUUCGAGUCCCGUACGGAACG | ≤ 0.5
GUUCCGUUGCCGUAAUGGUAACGGGUCUCCCUCCUAAGGAGAAGACUGCGGGUUCGAGUCCCGUACGGAUCG | ≤ 0.5
GUUCCGUUGCCGUAAUGGUAACGUGUCUCCCUCCUAAGGAGAAGACUGCGGGUUCGAGUCCCGCACGGAACG | ≤ 0.5
GUUCCGUUGCGGUAAUGGUAAUGCGUCUCCCUCGUAAGGAGAAGACUGCGGGUUCGAGUCCCGUACGGCACG | 0.589
GUUCCGUUGCCGUAAUGGUAACGCGUUUCCCUCCUAAGGAGAAGACUGCGGGUUCGAGUCCCGUAGGGAACG | ≤ 0.5
GUUCCGUUGCCGUAAUGGUAACGGGUCUCCCUCCUAAGGAGAAGAUUGCGGGUUCGAGUCCCGUACGGAACG | 0.702
GUUCCGUUGCCGUAAUGGUAAUGCGUCUCCCUUCCAAGGAGAAGACUGCGGGUUCGAGUCCCGUACGGAACG | ≤ 0.5
GUUCCGUUGCCGUAAUGGUAACGUGUCUGCCUCCUAAGGAGAAGACUGCGGGUUCGAGUCCCGUACGGAACG | 0.638
GUUCCGUUGCCGUAAUGGUAACGAGUCUCCCUCCUAAGGAGAAGACUGCGGAUUCGAGUCCCGUACGGAACG | ≤ 0.5
GUUCCGUUGCGGUAAUGGUAACGGGUCUCCCUCCUAAGGAGAAGACUGCGGGUUCGAGUCCCGUACAGAACG | ≤ 0.5
GUUCCGUUGCCGUAAUGGUAACGCGUGUCCCUCCUAACGAGAAGACUGCGGGUUCAAGUCCCGUACGGAACG | 0.526
GUUCCGUUGCCGUAAUGGUAACGAGUCUCGCUCCUAAGGGGAAGACGGCGGGUUUGAGUCCCGUACGGAACG | ≤ 0.5
GUUCCGUUGCCGUAAUGGUAACGGGUCUCCCUCCUAAGGAGAAGACUGUGGGUUCGAGUCCCGUAUGGAACG | ≤ 0.5
GUUCCGUUGCGGUAAUGGUAACGCGUCUCCCUCCUAAGGAGAAGUCUGCGGGUUCGAGUCCCGUACGGAACG | ≤ 0.5
GUUCCGUUGCCGUAAUGGUAACGAGUCUCCCUCCUAAGGAGAAGAUUGCGGGUUCGAGUCCCGUACGGAACG | ≤ 0.5
GUUCCGUUGCCGUAAUGGUAACGGGUCUCCCUCCUAAGGAGAAGACUGCGGGUUAGAGUCCCGUACGGAACG | ≤ 0.5
GUUCCGUUGCCGUAAUGGUAACGCGUGUCCCUCCUAAGGAGCAGACUGCGGGUUCGAGUCCCGUAUGGAACG | 0.534
